What was measured:
[1] = target: T1, Amine oxidase [flavin-containing] A (Rattus norvegicus, UniProt P21396); test: Inhibition of rat brain MAOA
T1 sequence (P21396 whole entry): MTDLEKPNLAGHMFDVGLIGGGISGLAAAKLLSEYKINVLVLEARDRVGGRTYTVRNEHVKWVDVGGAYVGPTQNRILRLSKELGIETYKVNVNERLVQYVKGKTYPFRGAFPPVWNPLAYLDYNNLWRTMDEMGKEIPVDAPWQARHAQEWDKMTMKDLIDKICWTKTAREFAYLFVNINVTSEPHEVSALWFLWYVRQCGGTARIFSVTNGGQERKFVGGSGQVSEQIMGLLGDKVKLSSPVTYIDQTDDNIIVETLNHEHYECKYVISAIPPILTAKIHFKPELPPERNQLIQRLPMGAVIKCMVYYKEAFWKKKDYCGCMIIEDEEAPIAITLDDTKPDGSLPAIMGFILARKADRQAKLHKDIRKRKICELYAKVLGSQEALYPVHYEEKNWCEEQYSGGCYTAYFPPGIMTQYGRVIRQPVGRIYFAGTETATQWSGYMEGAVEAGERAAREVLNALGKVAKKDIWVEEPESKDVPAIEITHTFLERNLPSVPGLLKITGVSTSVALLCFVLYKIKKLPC
How it was run: (§1)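 Enzyme was a crude brain mitochondrial suspension from male Sprague–Dawley rats (180–220 g). Substrates were 5-HT 100 μM for MAO-A and DMAPEA 5 μM for MAO-B. Substrates and metabolites were measured by C18 reverse-phase HPLC with electrochemical detection. IC50 was taken from % inhibition versus -log concentration, at least two experiments in triplicate, mean ± SD. Ki came from Cheng-Prusoff.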

[2] = target: T2, Amine oxidase [flavin-containing] B (Rattus norvegicus, UniProt P19643); test: Inhibition of rat brain MAOB; how it was run: as §1
T2 sequence (P19643 whole entry): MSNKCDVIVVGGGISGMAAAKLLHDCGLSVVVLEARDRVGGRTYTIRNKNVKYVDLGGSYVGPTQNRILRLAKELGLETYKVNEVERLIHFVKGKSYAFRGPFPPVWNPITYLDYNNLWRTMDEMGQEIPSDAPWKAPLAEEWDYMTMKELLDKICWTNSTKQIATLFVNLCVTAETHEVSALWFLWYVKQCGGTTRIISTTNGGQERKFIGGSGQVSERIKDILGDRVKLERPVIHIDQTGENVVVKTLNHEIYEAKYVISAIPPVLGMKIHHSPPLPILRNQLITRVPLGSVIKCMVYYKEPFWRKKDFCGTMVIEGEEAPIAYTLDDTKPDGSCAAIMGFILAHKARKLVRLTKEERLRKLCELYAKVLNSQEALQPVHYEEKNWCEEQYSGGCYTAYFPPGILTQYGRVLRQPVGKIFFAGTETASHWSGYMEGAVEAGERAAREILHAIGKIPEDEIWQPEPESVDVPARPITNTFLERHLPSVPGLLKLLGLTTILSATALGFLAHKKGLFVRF

[3] = target: T3, Amine oxidase [flavin-containing] A (Homo sapiens, UniProt P21397); test: Inhibition of human recombinant MAOA expressed in Pichia pastoris
T3 sequence (P21397 whole entry): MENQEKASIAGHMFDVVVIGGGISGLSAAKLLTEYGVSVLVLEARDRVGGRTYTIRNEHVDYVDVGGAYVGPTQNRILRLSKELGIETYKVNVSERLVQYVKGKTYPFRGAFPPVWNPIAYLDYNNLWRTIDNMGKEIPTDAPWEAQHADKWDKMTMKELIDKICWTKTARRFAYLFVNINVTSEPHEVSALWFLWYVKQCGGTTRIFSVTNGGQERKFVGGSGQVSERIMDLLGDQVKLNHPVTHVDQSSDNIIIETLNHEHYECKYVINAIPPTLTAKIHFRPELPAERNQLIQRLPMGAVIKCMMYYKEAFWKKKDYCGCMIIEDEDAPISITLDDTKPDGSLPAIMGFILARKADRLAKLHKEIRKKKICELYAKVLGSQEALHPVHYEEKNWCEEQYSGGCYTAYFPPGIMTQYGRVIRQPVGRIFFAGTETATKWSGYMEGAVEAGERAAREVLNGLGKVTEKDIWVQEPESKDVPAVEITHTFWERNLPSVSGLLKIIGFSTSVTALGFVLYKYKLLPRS
How it was run: (§2)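 Purified recombinant enzyme desalted on Sephadex G-25 into 50 mM potassium phosphate pH 7.5 with 0.8% β-octyl-glucoside. Activity was read spectrophotometrically with and without inhibitor in 50 mM HEPES pH 7.5 with 0.5% reduced Triton X-100 at 25°C. Substrates were kynuramine for MAO-A and benzylamine for MAO-B.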

[4] = target: T4, Amine oxidase [flavin-containing] B (Homo sapiens, UniProt P27338); test: Inhibition of human recombinant MAOB expressed in Pichia pastoris; how it was run: as §2
T4 sequence (P27338 whole entry): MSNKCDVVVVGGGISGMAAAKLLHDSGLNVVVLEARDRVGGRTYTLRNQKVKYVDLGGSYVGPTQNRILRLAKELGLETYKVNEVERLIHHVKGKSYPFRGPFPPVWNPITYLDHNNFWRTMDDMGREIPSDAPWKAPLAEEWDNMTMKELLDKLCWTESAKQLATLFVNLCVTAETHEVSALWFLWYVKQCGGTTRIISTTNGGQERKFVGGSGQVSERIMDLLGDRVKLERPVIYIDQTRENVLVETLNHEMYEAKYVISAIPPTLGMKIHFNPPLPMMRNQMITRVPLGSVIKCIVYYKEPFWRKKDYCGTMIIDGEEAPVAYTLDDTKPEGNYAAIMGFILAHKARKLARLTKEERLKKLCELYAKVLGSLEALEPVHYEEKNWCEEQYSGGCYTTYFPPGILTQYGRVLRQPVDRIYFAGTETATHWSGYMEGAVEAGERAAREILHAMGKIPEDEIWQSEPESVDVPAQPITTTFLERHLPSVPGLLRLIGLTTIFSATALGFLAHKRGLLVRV

| Compound | Ki [1] [µM] | Ki [2] [µM] | Ki [3] [µM] | Ki [4] [µM] |
| --- | --- | --- | --- | --- |
| CCCSc1ccc(C[C@H](C)N)cc1 | 0.115 | 15000 | 0.03 | 14 |
| CCSc1ccc(C[C@H](C)N)cc1 | 0.054 | > 100 | 0.075 | > 100 |
| CCCCSc1ccc(C[C@H](C)N)cc1 | 0.392 | 8.92 | 0.022 | 4.58 |
| CSc1ccc(C[C@H](C)N)cc1 | 0.245 | > 100 | 0.133 |  |

Reference: ChEMBL document CHEMBL1143709, “Human and rat monoamine oxidase-A are differentially inhibited by (S)-4-alkylthioamphetamine derivatives: insights from molecular modeling studies” (Bioorg Med Chem, 2007)
